Assay [1] can be described thus: inhibitors of TNFa-induced NFkB p65 translocation, primary screen, imaging, HUVEC, MLSMR starter and 10KST1 sets (AID 438;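 active = inhibition above 20% together with a positive visual image hit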;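 note: compound added about 3h40 before a 20 min TNFalpha stimulation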;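 for inhibition: signal is the nuclear over cytoplasmic p65 intensity ratio per well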). The conditions noted are these: HUVEC TNFa-induced p65 nuclear translocation; cell count: measured here: nuclei count (cytotoxicity indicator), at 2.08 µM; inhibition: at 2 µM, stronger effect = higher value, 0% TNFa-plus-vehicle, 100% no-TNFa wells.
Assay [2] can be described thus: inhibitors of mutant huntingtin aggregation, primary screen, imaging, exon1htt(103Q)mCFP cells, high-content imaging (AID 483;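 active = visual image review flags a hit and inhibition of aggregation exceeds 20%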;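 note: compound exposure lasted 3 days before fixation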;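 for nuclei count: percent of the per-plate median nuclei count of sample wells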). The conditions noted are these: exon1htt(103Q)mCFP cell line, aggregate imaging, at 2 µM; inhibition of aggregation: stronger effect = higher value; nuclei count: measured here: cell count, toxicity.
The nature of assay [3]: inhibitors of E-selectin induction by TNFa, primary screen, imaging, HUVEC, immunofluorescence, MLSMR starter and 10KST1 sets (AID 487;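 active = visually confirmed hit in the image check and inhibition above 20%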;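 for inhibition: signal is fraction of cell area covered by stained E-selectin grains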;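 for nuclei count: 100% = median nuclei count of all wells on the same plate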). Conditions: HUVEC TNFalpha-induced E-selectin immunofluorescence imaging, at 2 µM; inhibition: stronger effect = higher value; nuclei count: measured here: cell number, toxicity.
The target of assay [4] is Voltage-gated potassium channel subunit beta-2 (Rattus norvegicus) (UniProt P62483). In words: KvBeta enzyme negative modulators, primary screen, biochemical, NADPH fluorescence (AID 622).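 Note: slope of raw intensity against log time taken from 70 to 1610 s.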 The conditions noted are these: recombinant KvBeta, 4-cyanobenzaldehyde reduction, at 10 µM, stronger effect = higher value.
The target is the same in assay [5]. The assay is described as follows: KvBeta positive modulators, primary screen, biochemical, NADPH fluorescence (AID 623;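 active = NADPH fluorescence slope more negative than the mean of all samples by about 3 SD, 99.7% confidence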;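 note: fluorescence intensity change per second fitted from 20 to 320 s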). The conditions noted are these: Recombinant KvBeta, NADPH fluorescence decrease slope, 10 min; at 10 µM; stronger effect = lower value.
For assay [6], the target named is Muscarinic acetylcholine receptor M4 (Homo sapiens) (UniProt P08173). The assay is described as follows: compounds altering M4/GIRK thallium flux, either direction, primary screen, M4 allosteric agonist project, cell-based, HEK293 M4/GIRK, BTC-AM (AID 625;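 active = fluorescence slope after compound addition differing from the mean of all tested samples at 99.7% confidence, mostly higher but some lower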;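 note: thallium influx through GIRK channels coupled to M4 in HEK293 cells with BTC-AM dye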). The conditions noted are these: at 10 µM, actives lie on both sides. The method, boiled down:
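System: HEK293 cells with M4 receptor and GIRK channels | Incubation: Cells overnight at 37 °C, BTC-AM loading 1 h, reads 2 min total | Technique: Kinetic BTC-AM fluorescence sampled at 1 Hz, 10 s pre-addition baseline | Measure: Post-addition slope, 15–24 s, of baseline-normalized fluorescence | Control set: Carbachol positive, DMSO negative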

The nature of assay [7]: inhibitors of Sendai virus-induced IRF3 signaling, primary screen, TLR/RLR signaling modifier project, cell-based, Sendai virus stimulus, luciferase, 10K MLSCN set (AID 602276;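 active = inhibition at or above 50% at 10 µM; inactive = inhibition below 50%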;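 note: firefly luciferase from ISG56 promoter only with Renilla not read in this screen; 0% = Sendai virus plus DMSO and 100% = medium plus DMSO without virus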). The conditions noted are these: HEK293 RL24 IRF3 luciferase reporter, at 10 µM, stronger effect = higher value. A general note: Reporter assays use an easily measured gene product as a stand-in for the process of interest.

The nature of assay [8]: inhibitors of poly I:C-induced TLR3 signaling, primary screen, cell-based, poly I:C stimulus, luciferase, 10K MLSCN set (AID 602277;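 active = inhibition of the reporter signal at or above 50%; inactive = inhibition below 50%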). Conditions: HEK293-TLR3 RL24 IRF3 luciferase reporter, at 10 µM, stronger effect = higher value.

One may read the inhibition as the drop in the measured response relative to a control, in per cent.

SMILES strings stand for the structures. The source made the active and inactive calls.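 Rule for the calls, unless noted: active = fluorescence slope higher than the sample average by over 3 SD (cut at about -0.22 in these data, passing the limit was not always enough); inactive = the rest.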

Chain of Voltage-gated potassium channel subunit beta-2 (Rattus norvegicus) (P62483 whole entry, looked up): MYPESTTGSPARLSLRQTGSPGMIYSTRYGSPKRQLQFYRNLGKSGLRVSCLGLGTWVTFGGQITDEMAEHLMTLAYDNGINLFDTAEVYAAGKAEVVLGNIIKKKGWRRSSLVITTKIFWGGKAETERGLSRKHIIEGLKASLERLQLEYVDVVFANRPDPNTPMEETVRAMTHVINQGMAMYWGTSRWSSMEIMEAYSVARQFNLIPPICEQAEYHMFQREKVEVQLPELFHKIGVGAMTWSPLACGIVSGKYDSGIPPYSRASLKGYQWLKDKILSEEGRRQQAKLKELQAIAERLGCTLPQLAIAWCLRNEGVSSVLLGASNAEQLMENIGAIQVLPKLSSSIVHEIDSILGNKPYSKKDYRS
Chain of Muscarinic acetylcholine receptor M4 (Homo sapiens) (P08173 whole entry, looked up): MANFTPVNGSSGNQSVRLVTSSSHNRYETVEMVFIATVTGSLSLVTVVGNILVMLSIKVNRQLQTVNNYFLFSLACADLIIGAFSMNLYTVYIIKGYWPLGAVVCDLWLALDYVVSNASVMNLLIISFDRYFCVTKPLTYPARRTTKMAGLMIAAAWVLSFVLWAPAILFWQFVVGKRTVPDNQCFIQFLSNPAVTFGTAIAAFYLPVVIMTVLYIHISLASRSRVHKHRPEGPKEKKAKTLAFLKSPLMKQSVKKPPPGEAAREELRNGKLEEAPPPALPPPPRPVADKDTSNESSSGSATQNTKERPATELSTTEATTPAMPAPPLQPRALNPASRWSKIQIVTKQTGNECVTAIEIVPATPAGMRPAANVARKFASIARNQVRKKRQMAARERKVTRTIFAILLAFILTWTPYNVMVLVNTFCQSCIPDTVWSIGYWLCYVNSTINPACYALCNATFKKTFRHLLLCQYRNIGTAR

With `O=C(CCCn1c(=O)c2sccc2n(CC(=O)NCc2ccco2)c1=O)NCc1ccco1`, the cell count in assay [1] was found to be 263. In addition, the inhibition in assay [1] was 2.8% (inactive); in assay [3], -49.2% (inactive); in assay [7], 13.9% (inactive); in assay [8], 15% (inactive). The inhibition of aggregation in assay [2] is -6.2% (inactive). The nuclei count in assay [2] was 98.5%; in assay [3], 117%. Besides, the fluorescence slope in assay [4] is -0.567 (inactive); in assay [6] it was 0.00613 (inactive). For the same molecule, the NADPH fluorescence slope in assay [5] was -5.7e-05 (inactive).
In the case of `CCOC(=O)CNC(=O)CSc1ncnc2c1cnn2-c1ccccc1`, the cell count in assay [1] was 564. Also, the inhibition is -9.2% (inactive) in assay [1], -69.6% (inactive) in assay [3], 7.97% (inactive) in assay [7] and 8.26% (inactive) in assay [8]. In assay [2], the inhibition of aggregation is -10.3% (inactive). For the same molecule, the nuclei count amounted to 113% in assay [2] and 118% in assay [3]. Moreover, the figures for the fluorescence slope in assay [4] and in assay [6] were -0.562 (inactive) and 0.00493 (inactive), respectively. Also, the NADPH fluorescence slope in assay [5] is 3.9e-05 (inactive).
For the molecule `CC(=O)Nc1c(Cl)n(C(C)=O)c2ccccc12`, the cell count in assay [1] was 432. For the same molecule, the inhibition was -1% (inactive) in assay [1], -3.8% (inactive) in assay [3], 27.6% (inactive) in assay [7] and 21% (inactive) in assay [8]. The inhibition of aggregation in assay [2] was -9.1% (inactive). Moreover, the nuclei count in assay [2] is 100%; in assay [3], 103%. Also, the fluorescence slope was -0.304 (inactive) in assay [4] and 0.00935 (inactive) in assay [6]. The NADPH fluorescence slope in assay [5] was -2.6e-05 (inactive).
For `Cc1cc2c(c(=O)n1CCc1ccccc1)C(C(C)C)C(C#N)=C(N)O2` (configuration not stated), the cell count in assay [1] came to 565. Also, the inhibition in assay [1] was 11.2% (inactive); in assay [3], -39% (inactive); in assay [7], 15.9% (inactive); in assay [8], 25.8% (inactive). Besides, the inhibition of aggregation in assay [2] was -1.8% (inactive). Also, the nuclei count was 106% in assay [2] and 123% in assay [3]. Moreover, the results for the fluorescence slope in assay [4] and in assay [6] were -0.577 (inactive) and 0.00377 (inactive), respectively. The NADPH fluorescence slope in assay [5] was -7.9e-05 (inactive).
For the molecule `Cc1cccc(N2CCN(C(=O)c3cc4c(=O)[nH]c5ccccc5c4n3C)CC2)c1C`, the cell count in assay [1] was determined as 228. Further, the inhibition was 5.8% (inactive) in assay [1], -26.1% (inactive) in assay [3], 9.93% (inactive) in assay [7] and -17.5% (inactive) in assay [8]. In addition, in assay [2], the inhibition of aggregation was 5.3% (inactive). The nuclei count came out at 85.4% in assay [2] and 106% in assay [3]. Further, the fluorescence slope in assay [4] is -0.529 (inactive); in assay [6], 0.00424 (inactive). For the same molecule, in assay [5], the NADPH fluorescence slope was -2.8e-05 (inactive).
Turning to `Cc1ccccc1C(=O)N1CCC(C(=O)Nc2ccc(S(=O)(=O)N3CCCC3)cc2)CC1`, in assay [1], the cell count came out at 186. Besides, the inhibition was 6.1% (inactive) in assay [1], 12.2% (inactive) in assay [3], 8.84% (inactive) in assay [7] and 16.9% (inactive) in assay [8]. Also, the inhibition of aggregation in assay [2] is -11% (inactive). Moreover, the nuclei count in assay [2] came out at 105%; in assay [3] it was 97.5%. For the same molecule, the fluorescence slope in assay [4] was -0.566 (inactive); in assay [6] it was 0.0067 (inactive). Further, the NADPH fluorescence slope in assay [5] is -3.8e-05 (inactive).
Regarding `CC1CCN(CCCNC(=O)c2cn(C)c3ccc(S(=O)(=O)N4CCCC4)cc3c2=O)CC1`, the cell count in assay [1] came out at 515. Besides, the inhibition in assay [1] is 1.8% (inactive); in assay [3] it was 18.8% (inactive); in assay [7], 3.75% (inactive); in assay [8] it was 21.7% (inactive). The inhibition of aggregation in assay [2] is 0% (inactive). The nuclei count in assay [2] came to 93.4%; in assay [3] it was 61.5%. Further, the fluorescence slope in assay [4] was -0.321 (inactive); in assay [6], 0.00713 (inactive). Moreover, the NADPH fluorescence slope in assay [5] is -5.9e-05 (inactive).
Regarding `O=C(c1cccn2c(=O)c3cc(Cl)ccc3nc12)N1CCOCC1`, in assay [1], the cell count came to 488. Moreover, the inhibition in assay [1] was -23.1% (inactive); in assay [3] it was -117% (inactive); in assay [7], 7.46% (inactive); in assay [8], 19.6% (inactive). The inhibition of aggregation in assay [2] was 10% (inactive). In addition, the nuclei count in assay [2] was 106%; in assay [3], 140%. Further, the fluorescence slope in assay [4] was -0.027 (inactive); in assay [6], 0.00457 (inactive). The NADPH fluorescence slope in assay [5] is 8.6e-06 (inactive).
Regarding `CC(NC(=O)c1ccc(F)cc1)C(c1cccs1)N1CCN(C)CC1` (configuration not stated), in assay [1], the cell count is 466. Also, the inhibition was -7.5% (inactive) in assay [1], 23% (inactive) in assay [3], 5.9% (inactive) in assay [7] and 15.9% (inactive) in assay [8]. Besides, the inhibition of aggregation in assay [2] was -8.9% (inactive). Moreover, the nuclei count in assay [2] is 93.6%; in assay [3] it was 92.2%. The fluorescence slope is -0.424 (inactive) in assay [4] and 0.00581 (inactive) in assay [6]. Also, the NADPH fluorescence slope in assay [5] was -5e-05 (inactive).
Consider `Cc1ccc(S(=O)(=O)N2CCC(C(=O)N[C@@H](Cc3ccccc3)C(=O)O)CC2)cc1`, for which the cell count in assay [1] came to 332. Besides, the inhibition in assay [1] is -14.4% (inactive); in assay [3], 41.9% (inactive); in assay [7] it was -10.7% (inactive); in assay [8] it was -5.08% (inactive). The inhibition of aggregation in assay [2] was 11.7% (inactive). Moreover, the figures for the nuclei count in assay [2] and in assay [3] were 99.8% and 97.6%, respectively. Moreover, the fluorescence slope is -0.563 (inactive) in assay [4] and 0.00616 (inactive) in assay [6]. For the same molecule, the NADPH fluorescence slope in assay [5] was -4.9e-05 (inactive).
As to `c1ccc2c(c1)Cn1c-2nc2ccccc21`, the cell count in assay [1] was determined as 700. The inhibition was -28.4% (inactive) in assay [1], -26.5% (inactive) in assay [3], -36.1% (inactive) in assay [7] and -131% (inactive) in assay [8]. For the same molecule, the inhibition of aggregation in assay [2] is 5.7% (inactive). Besides, the nuclei count in assay [2] came to 80.7%; in assay [3], 114%. Besides, the fluorescence slope in assay [4] was -0.349 (inactive); in assay [6], 0.00562 (inactive). Also, in assay [5], the NADPH fluorescence slope was -6.3e-05 (inactive).
For the molecule `Cc1cc(-c2ccccc2)c2nncn2n1`, in assay [1], the cell count was found to be 304. The inhibition in assay [1] was 0.9% (inactive); in assay [3], 1.4% (inactive); in assay [7] it was 18.1% (inactive); in assay [8], 15.3% (inactive). In assay [2], the inhibition of aggregation is -3% (inactive). The nuclei count came out at 108% in assay [2] and 107% in assay [3]. The fluorescence slope in assay [4] is -0.492 (inactive); in assay [6], 0.00457 (inactive). In assay [5], the NADPH fluorescence slope was -1.4e-05 (inactive).

Values taken from PubChem BioAssay.
